Data taken from PMC3545439 (Investigational new drugs, 2010).
Where two headings read alike, the source gives them in different places.

Experiments:
[1] = Vorinostat serum pharmacokinetics in patients; type: in vivo, human
[2] = system: patients with advanced solid tumors; assay: Phase I dose escalation: toxicity; type: in vivo, human
Method in brief: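 Open-label, non-randomized 3+3 escalation in groups of 3–6, outpatient, with no intra-patient escalation. […] DLT was grade 4 hematologic or grade 3–4 non-hematologic toxicity (including diarrhea despite prophylaxis), or delay allowing fewer than 2 treatments in weeks 1–3. MTD was one level below the dose at which ≥2 patients had first-cycle DLT.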

[3] = system: patients; details: PO daily × 3 days, every 14 days, with infusional fluorouracil and leucovorin; cited from earlier work
[4] = cited from earlier work
[5] = cited from earlier work; remark: listed apart in the source
[6] = Flavopiridol plasma pharmacokinetics in patients; type: in vivo, human

| SMILES | patients achieving vorinostat Cmax ≥2.5 μM ([1]; 800 mg dose level (MTD)) [%] | increase of vorinostat Cmax by flavopiridol ([1]; cycle 1 versus cycle −1, all patients, 95% CI 11%–43%) [%] | maximum tolerated dose (MTD) of vorinostat ([2]; 21-d schedule: days 1–3 and 8–10, with flavopiridol 60 mg/m^2 over 1 hr days 2 and 9) [mg/day] | maximum tolerated dose (MTD) of vorinostat ([2]; 28-d schedule: days 1–3 and 15–17, with split-dose flavopiridol days 2 and 16) [mg/day] | MTD of vorinostat [3] | Cmax ([4]; read-out: average Cmax, vorinostat in combination with carboplatin and paclitaxel or FOLFOX) [nM] | Cmax ([4]; standard dose 400 mg PO daily continuously) [nM] | Cmax ([4]; vorinostat 900 mg/m^2 IV daily × 3 days every 3 weeks) [nM] | vorinostat level that enhances chemotherapy in vitro [5] [µM] | Cmax ([6]; human, plasma, intravenous) [µM] | patients achieving flavopiridol Cmax of ≥2 μM ([6]; patients tested (20)) [%] | maximum tolerated dose (MTD), flavopiridol ([2]; 21-d schedule, bolus over 1 hr days 2 and 9, with vorinostat 600 mg/d) [mg/m^2] | maximum tolerated dose (MTD), flavopiridol ([2]; 28-d schedule, split dose days 2 and 16, with vorinostat 800 mg/d) |
| --- | --- | --- | --- | --- | --- | --- | --- | --- | --- | --- | --- | --- | --- |
| O=C(CCCCCCC(=O)Nc1ccccc1)NO [vorinostat, suberoylanilide hydroxamic acid] | 86 | 27 | 600 | 800 | 1,700 mg | < 2000 | ~2500 | > 30000 | > 2.5 |  |  |  |  |
| CN1CC[C@H](c2c(O)cc(O)c3c(=O)cc(-c4ccccc4Cl)oc23)[C@H](O)C1 [flavopiridol] |  |  |  |  |  |  |  |  |  | 3.92 | 90 | 60 | 30 mg/m^2 over 30 min followed by 30 mg/m^2 over 4 h |
